Each block holds one compound with its values, some of them ahead of it.
Legend:
Assay type in all cases: ADME
Cytochrome P450 3A5 [1] = biological target: T1, Cytochrome P450 3A5 (Homo sapiens, UniProt P20815); experiment: Inhibition of human recombinant CYP3A5 using testosterone as substrate assessed as testosterone 6-beta-hydroxylation at 5 to 50 uM preincubated up to 30 mins with NADPH followed by substrate addition measured after 10 mins by LC/MS/MS analysis; conditions: recombinant enzyme
Summary of the method: (§1)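 Primary incubation at 37°C (n=3) held 20 pmol/ml rCYP3A5 in 100 mM phosphate (pH 7.4), 0.1% DMSO and 0.9% ACN, with inhibitor; lapatinib was at 2.5–50 µM. NADPH started the reaction; buffer replaced it in negative controls. At 0, 3, 8, 15, 22 and 30 min, aliquots were diluted 10-fold into 200 µM testosterone or 25 µM midazolam with NADPH regenerating system for 10 min at 37°C. 6β-Hydroxytestosterone or 1'-hydroxymidazolam was measured by LC/MS/MS. Ln % residual activity was regressed against time to give kobs.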

Cytochrome P450 3A5 [2] = biological target: T1, Cytochrome P450 3A5; experiment: Drug level assessed as recombinant human CYP3A5-mediated compound formation treated with lapatinib at 50 uM after 60 mins by GSH trapping assay in presence of NADPH; conditions: recombinant enzyme, 1 h
Summary of the method: (§2)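 Recombinant CYP3A5 at 50 pmol/ml with 5 mM GSH and an NADPH regenerating system in 100 mM potassium phosphate (pH 7.4) was pre-warmed at 37°C. Substrate was added to start the reaction. After 60 min it was quenched with ice-cold ACN and centrifuged, and the supernatant was dried under nitrogen and reconstituted. Adducts were detected by LC/MS/MS MRM scans. Negative controls omitted substrate, NADPH or GSH.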

Cytochrome P450 3A5 [3] = biological target: T1, Cytochrome P450 3A5; experiment: Drug level assessed as recombinant human CYP3A5-mediated compound formation treated with O-dealkylated lapatinib at 50 uM after 60 mins by GSH trapping assay in presence of NADPH; conditions: recombinant enzyme, 1 h; summary of the method: as §2
Cytochrome P450 3A5 [4] = biological target: T1, Cytochrome P450 3A5; experiment: Inhibition of human recombinant CYP3A5 at 50 uM preincubated up to 30 mins with NADPH in presence of GSH; conditions: recombinant enzyme
Summary of the method: (§3)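 Primary incubation at 37°C contained 20 pmol/ml rCYP3A5 in 100 mM phosphate (pH 7.4) with 50 µM lapatinib and NADPH, with or without 2 mM GSH. At 0–30 min, aliquots were diluted 10-fold into secondary incubations with 200 µM testosterone and NADPH regenerating system for 10 min at 37°C. 6β-Hydroxytestosterone was measured by LC/MS/MS. Triplicates were run.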

Cytochrome P450 3A5 [5] = biological target: T1, Cytochrome P450 3A5; experiment: Inhibition of human recombinant CYP3A5 using midazolam as substrate assessed as midazolam 1'-hydroxylation at 2.5 to 50 uM preincubated up to 30 mins with NADPH followed by substrate addition measured after 10 mins by LC/MS/MS analysis; conditions: recombinant enzyme; summary of the method: as §1
CYP3A5 [6] = biological target: T2, CYP3A5 (Homo sapiens, UniProt P20815); experiment: Inhibition of human recombinant CYP3A5 assessed as reduction of enzyme-CO complex formation at 50 uM preincubated for 3 to 5 mins with NADPH B followed by NADPH A addition measured after 30 mins by CO difference spectroscopy relative to control
Summary of the method: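 rCYP3A5 640 pmol/ml with 50 μM inhibitor in 100 mM potassium phosphate pH 7.4, prewarmed 3–5 min at 37°C, NADPH-initiated, incubated 30 min at 37°C (n=3). Quenched in buffer with EDTA, glycerol, NP-40, safranin O; split sample/reference, CO bubbled (~100 bubbles). P450 content = (ΔA450−ΔA490)/0.091; controls without NADPH.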

Cytochrome P450 3A5 [7] = biological target: T1, Cytochrome P450 3A5; experiment: Inhibition of human recombinant CYP3A5 using testosterone as substrate assessed as testosterone 6-beta-hydroxylation at 2.5 to 50 uM preincubated up to 30 mins with NADPH followed by substrate addition by LC/MS/MS analysis; conditions: recombinant enzyme, TDE = time-dependent effect
Summary of the method: (§4)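 Primary: rCYP3A5 20 pmol/ml, inhibitor 2.5–50 μM, 100 mM phosphate pH 7.4, 37°C, NADPH-initiated; aliquots at 0–30 min diluted 10-fold into secondary mix with 200 μM testosterone plus NADPH regenerating system, 10 min at 37°C. 6β-hydroxytestosterone by LC/MS/MS, triplicate. ln % residual activity vs time gave kobs; KI, kinact from Kitz-Wilson plot.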

CYP3A4 = CYP3A4 (Homo sapiens, UniProt P08684); experiment: Ratio of Kinact to Ki for recombinant human CYP3A4 using testosterone as substrate; conditions: recombinant human CYP3A4, probe testosterone
Cytochrome P450 3A5 [8] = biological target: T1, Cytochrome P450 3A5; experiment: Inhibition of human recombinant CYP3A5 at 50 uM preincubated up to 30 mins with NADPH in absence of GSH; conditions: recombinant enzyme; summary of the method: as §3
Cytochrome P450 3A5 [9] = biological target: T1, Cytochrome P450 3A5; experiment: Inhibition of human recombinant CYP3A5 using testosterone as substrate assessed as testosterone 6beta-hydroxylation at 50 uM preincubated up to 30 mins with NADPH followed by substrate addition measured after 10 mins by LC/MS/MS analysis; conditions: recombinant enzyme; summary of the method: as §1
Cytochrome P450 3A5 [10] = biological target: T1, Cytochrome P450 3A5; experiment: Inhibition of human recombinant CYP3A5 assessed as metabolite-inhibitor complex formation at 50 uM preincubated for 3 to 5 mins with NADPH A followed by NADPH B addition measured every 1 min for 10 mins by UV absorbance spectra analysis; conditions: recombinant enzyme
Summary of the method: (§5)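 For difference spectra, 50 µM compound with 100 pmol/ml recombinant enzyme and NADPH A in 100 mM potassium phosphate (pH 7.4) was pre-warmed at 37°C for 3–5 min. NADPH B was added to start the reaction. The mixture was scanned from 430 to 495 nm every 1 min for 10 min at 37°C against a reference cuvette, normalized to 0 min. The negative control replaced NADPH B with buffer.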

CYP3A5 [11] = biological target: T2, CYP3A5; experiment: (§6) Inhibition of human recombinant CYP3A5 using testosterone as substrate assessed as testosterone 6-beta-hydroxylation preincubated up to 30 mins with NADPH followed by substrate addition measured after 10 mins by LC/MS/MS analysis; conditions: human, recombinant human CYP3A5, probe testosterone; summary of the method: as §4
Cytochrome P450 3A5 [12] = biological target: T1, Cytochrome P450 3A5; experiment: as §6; summary of the method: as §4
Cytochrome P450 3A5 [13] = biological target: T1, Cytochrome P450 3A5; experiment: Irreversible inhibition of human recombinant CYP3A5 using testosterone as substrate assessed as residual enzyme activity at 50 uM preincubated up to 30 mins with NADPH followed by substrate addition measured after dialysis
Summary of the method: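 200 pmol/ml rCYP3A5 with 50 µM lapatinib and NADPH in 100 mM phosphate (pH 7.4) was incubated for 30 min at 37°C (n=3). Mixtures were dialysed (12000–14000 Da cut-off) against buffer at 4°C with one buffer change at 2 h, then for 4 h more. Aliquots before and after dialysis were assayed with 200 µM testosterone for 10 min at 37°C. 6β-Hydroxytestosterone was measured by LC/MS/MS.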

Cytochrome P450 3A5 [14] = biological target: T1, Cytochrome P450 3A5; experiment: Inhibition of human recombinant CYP3A5 using testosterone as substrate assessed as testosterone 6-beta-hydroxylation at 50 uM preincubated up to 30 mins without NADPH followed by substrate addition measured after 10 mins by LC/MS/MS analysis; conditions: recombinant enzyme; summary of the method: as §1
CYP3A5 [15] = biological target: T2, CYP3A5; experiment: Ratio of Kinact to Ki for recombinant human CYP3A5 using testosterone as substrate; conditions: recombinant human CYP3A5, probe testosterone; summary of the method: as §4
Cytochrome P450 3A4 = Cytochrome P450 3A4 (Homo sapiens, UniProt P08684); experiment: Inhibition of human recombinant CYP3A4 assessed as metabolite-inhibitor complex formation at 50 uM preincubated for 3 to 5 mins with NADPH A followed by NADPH B addition measured every 1 min for 10 mins by UV absorbance spectra analysis; conditions: recombinant enzyme; summary of the method: as §5
Cytochrome P450 3A5 [16] = biological target: T1, Cytochrome P450 3A5; experiment: Drug metabolism assessed as recombinant human CYP3A5-mediated quinoneimine metabolite formation by measuring retention time at 50 uM after 60 mins by GSH trapping assay in presence of NADPH; conditions: recombinant enzyme, 1 h; summary of the method: as §2

T2 sequence (P20815 whole entry): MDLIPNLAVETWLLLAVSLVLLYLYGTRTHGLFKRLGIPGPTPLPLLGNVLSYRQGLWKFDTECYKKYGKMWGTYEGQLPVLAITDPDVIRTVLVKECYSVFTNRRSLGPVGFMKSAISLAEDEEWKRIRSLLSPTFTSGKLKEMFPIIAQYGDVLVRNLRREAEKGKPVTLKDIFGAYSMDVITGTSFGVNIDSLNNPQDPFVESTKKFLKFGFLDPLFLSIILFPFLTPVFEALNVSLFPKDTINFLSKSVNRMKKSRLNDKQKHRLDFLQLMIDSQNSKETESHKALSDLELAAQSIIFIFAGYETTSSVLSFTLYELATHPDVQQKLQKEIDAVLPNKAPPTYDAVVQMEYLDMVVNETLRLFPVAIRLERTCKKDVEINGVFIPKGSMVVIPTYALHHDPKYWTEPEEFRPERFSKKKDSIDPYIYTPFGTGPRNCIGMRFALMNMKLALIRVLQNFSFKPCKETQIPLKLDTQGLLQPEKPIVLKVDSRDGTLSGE
T1 sequence (P20815 whole entry): as above
Chain of CYP3A4 (P08684 whole entry): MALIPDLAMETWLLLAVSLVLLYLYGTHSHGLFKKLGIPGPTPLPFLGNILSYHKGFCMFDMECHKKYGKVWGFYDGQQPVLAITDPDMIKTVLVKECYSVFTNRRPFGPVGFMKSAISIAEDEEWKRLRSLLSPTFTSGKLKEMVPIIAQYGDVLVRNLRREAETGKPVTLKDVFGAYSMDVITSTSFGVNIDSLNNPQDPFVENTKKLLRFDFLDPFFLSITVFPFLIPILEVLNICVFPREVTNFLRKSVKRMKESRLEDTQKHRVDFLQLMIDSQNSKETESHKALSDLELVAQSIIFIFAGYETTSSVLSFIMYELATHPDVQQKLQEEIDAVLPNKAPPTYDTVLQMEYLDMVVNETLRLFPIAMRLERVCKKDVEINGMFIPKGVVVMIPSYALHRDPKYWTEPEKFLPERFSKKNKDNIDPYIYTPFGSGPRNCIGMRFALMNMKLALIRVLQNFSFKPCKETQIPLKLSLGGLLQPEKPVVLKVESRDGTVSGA
Chain of Cytochrome P450 3A4 (P08684 whole entry): as above

- inhibition (INH) (Cytochrome P450 3A5 [1]): Not Active
Structure (SMILES): CS(=O)(=O)CCNCc1ccc(-c2ccc3ncnc(Nc4ccc(O)c(Cl)c4)c3c2)o1

- Drug metabolism (Cytochrome P450 3A5 [2]): metabolite_detected
- Drug metabolism (Cytochrome P450 3A5 [3]): metabolite_detected
Structure (SMILES): CS(=O)(=O)CCNCc1ccc(-c2ccc3ncnc(/N=C4\C=CC(=O)C(Cl)=C4)c3c2)o1

- inhibition (INH) (Cytochrome P450 3A5 [4]): Not Active
- inhibition (INH) (Cytochrome P450 3A5 [5]): Not Active
- inhibition at 0.5 h, 50 µM (CYP3A5 [6]): 22%
- inhibition (INH) (Cytochrome P450 3A5 [7]): tde
- kinact/KI (CYP3A4): 197 M⁻¹ s⁻¹
- inhibition (INH) (Cytochrome P450 3A5 [8]): Active
- inhibition (INH) (Cytochrome P450 3A5 [9]): Active
- inhibition (INH) (Cytochrome P450 3A5 [10]): Not Active
- kinact at 10 min (CYP3A5 [11]): 0.000377 s⁻¹
- Ki (Cytochrome P450 3A5 [12]): 37.6 µM
- inhibition (INH) (Cytochrome P450 3A5 [12]; human, recombinant enzyme, 10 min): Dose-dependent effect
- inhibition (INH) (Cytochrome P450 3A5 [13]): Active
- inhibition (INH) (Cytochrome P450 3A5 [14]): Not Active
- kinact/KI (CYP3A5 [15]): 10 M⁻¹ s⁻¹
- inhibition (INH) (Cytochrome P450 3A4): Active
- Retention_time (Cytochrome P450 3A5 [16]): 1.71 min
Structure (SMILES): CS(=O)(=O)CCNCc1ccc(-c2ccc3ncnc(Nc4ccc(OCc5cccc(F)c5)c(Cl)c4)c3c2)o1 [LAPATINIB]
